pIC50: −log10 of the molar value.
How the values were obtained:
Type in all cases: functional, cell-based
U-937 = assay: Cytotoxicity against human U937 cells after 72 hrs by MTT assay; details: U-937, 72 h
Method in brief: (§1)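 MTT assay: 1 × 10^4 exponentially growing cells per well incubated 72 h over a range of compound concentrations; MTT 0.5 mg/mL for 4 h at 37 °C, then 10% SDS in 0.05 M HCl overnight at room temperature in the dark; absorbance at 570 nm. Leukemia and SK-MEL-1 lines grown in RPMI 1640, MCF-7 in DMEM, both with 10% heat-inactivated FBS. IC50 given as mean ± SEM of 3–5 independent experiments, each in triplicate.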

HL-60 = assay: Cytotoxicity against human HL60 cells after 72 hrs by MTT assay; details: HL-60, 72 h; method in brief: as §1
SK-MEL-1 = assay: Cytotoxicity against human SK-MEL-1 cells after 72 hrs by MTT assay; details: SK-MEL-1, 72 h; method in brief: as §1
MOLT-3 = assay: Cytotoxicity against human MOLT3 cells after 72 hrs by MTT assay; details: MOLT-3, 72 h; method in brief: as §1
MCF7 = assay: Cytotoxicity against human MCF7 cells after 72 hrs by MTT assay; details: MCF7, 72 h; method in brief: as §1

With CC(=O)Oc1c(C(C)C)cc2c(c1OC(C)=O)[C@@]1(C)CCCC(C)(C)C1=C(O)C2=O the pIC50 (U-937) was 5.08, the pIC50 (HL-60) was 4.94 and the pIC50 (SK-MEL-1) was 4.62. The pIC50 (MOLT-3) was 4.87 and the pIC50 (MCF7) was under 4.52.
Work on CCCC(=O)O[C@@H]1[C@@H](OC(C)=O)C2=C(C(=O)C(O)=C(C(C)C)C2=O)[C@@]2(C)CCCC(C)(C)[C@H]12 yielded a pIC50 (U-937) of 5.47, a pIC50 (HL-60) of 5.25 and a pIC50 (SK-MEL-1) of 5.44. The pIC50 (MOLT-3) was 5.46 and the pIC50 (MCF7) was 5.19.
CCO[C@@H]1C[C@H]2C(C)(C)CCC[C@]2(C)C2=C1C(=O)C(C(C)C)=C(O)C2=O was tested, and the pIC50 (U-937) was under 4.52, the pIC50 (HL-60) was under 4.52 and the pIC50 (SK-MEL-1) was under 4.52. It also gave a pIC50 (MOLT-3) of under 4.52 and a pIC50 (MCF7) of under 4.52.
With CC(=O)O[C@@H]1[C@@H](OC(C)=O)C2=C(C(=O)C(O)=C(C(C)C)C2=O)[C@@]2(C)CCCC(C)(C)[C@H]12 the pIC50 (U-937) was 4.92, the pIC50 (HL-60) was 4.80 and the pIC50 (SK-MEL-1) was 4.79. It also gave a pIC50 (MOLT-3) of 5.27 and a pIC50 (MCF7) of 4.63.
In the case of C[C@H]1Cc2c(O)c3c(c(O)c2O1)[C@@]1(C)CCC(=O)C(C)(C)C1=C(O)C3=O [TEUVINCENONE A], the pIC50 (U-937) was 5.82, the pIC50 (HL-60) was 5.46 and the pIC50 (SK-MEL-1) was under 4.52. It also gave a pIC50 (MOLT-3) of 5.57 and a pIC50 (MCF7) of under 4.52.
CC(=O)OC1=C2C(C)(C)CCC[C@]2(C)c2c(cc(C(C)C)c(OC(C)=O)c2OC(C)=O)C1=O showed a pIC50 (U-937) of 5.34, a pIC50 (HL-60) of 5.39 and a pIC50 (SK-MEL-1) of 5.00. The pIC50 (MOLT-3) was 5.34 and the pIC50 (MCF7) was under 4.52.
Work on CC(=O)O[C@H]1C2=C(C(=O)C(O)=C(C(C)C)C2=O)[C@@]2(C)CCCC(C)(C)[C@@H]2[C@@H]1OC(=O)c1ccc([N+](=O)[O-])cc1 yielded a pIC50 (U-937) of 5.85, a pIC50 (HL-60) of 5.42 and a pIC50 (SK-MEL-1) of 5.17. For the same compound, the pIC50 (MOLT-3) was 5.82 and the pIC50 (MCF7) was 5.04.
CCC(=O)OC1=C(C(C)C)C(=O)C2=C(C1=O)[C@@]1(C)CCCC(C)(C)[C@@H]1[C@H](OC(=O)CC)[C@H]2OC(C)=O was tested, and the pIC50 (U-937) was 5.41, the pIC50 (HL-60) was 5.33 and the pIC50 (SK-MEL-1) was 4.56. For the same compound, the pIC50 (MOLT-3) was 4.97 and the pIC50 (MCF7) was 4.55.
With CC(C)C1=C(O)C(=O)C2=C(CC[C@H]3C(C)(C)CCC[C@]23C)C1=O [ROYLEANONE] the pIC50 (U-937) was under 4.52, the pIC50 (HL-60) was under 4.52 and the pIC50 (SK-MEL-1) was under 4.52. It also gave a pIC50 (MOLT-3) of 4.87 and a pIC50 (MCF7) of under 4.52.
Work on COC(=O)/C=C(\C)C[C@@H](OC(C)=O)[C@@]1(C)[C@H](C)CC=C2[C@@H]1CCCC2(C)C yielded a pIC50 (U-937) of under 4.52, a pIC50 (HL-60) of under 4.52 and a pIC50 (SK-MEL-1) of under 4.52. For the same compound, the pIC50 (MOLT-3) was under 4.52 and the pIC50 (MCF7) was under 4.52.
For CC(=O)O[C@H]1C2=C(C(=O)C(OC(=O)c3ccc(Cl)cc3)=C(C(C)C)C2=O)[C@@]2(C)CCCC(C)(C)[C@@H]2[C@@H]1OC(=O)c1ccc(Cl)cc1, the pIC50 (U-937) was 5.25, the pIC50 (HL-60) was 5.24 and the pIC50 (SK-MEL-1) was under 4.52. The pIC50 (MOLT-3) was under 4.52 and the pIC50 (MCF7) was under 4.52.
CCC(=O)OC/C=C(\C)C[C@@H](O)[C@@]1(C)[C@H](C)CC=C2[C@@H]1CCCC2(C)C gave a pIC50 (U-937) of 4.61, a pIC50 (HL-60) of under 4.52 and a pIC50 (SK-MEL-1) of under 4.52. The pIC50 (MOLT-3) was under 4.52 and the pIC50 (MCF7) was under 4.52.
COc1cc([C@@H]2c3cc4c(cc3[C@@H](O[C@@H]3O[C@@H]5CO[C@@H](C)O[C@H]5[C@H](O)[C@H]3O)[C@H]3COC(=O)[C@H]23)OCO4)cc(OC)c1O [ETOPOSIDE] was tested, and the pIC50 (U-937) was 5.85 and the pIC50 (HL-60) was 6.30.
CCC(=O)O[C@@H]1[C@@H](OC(C)=O)C2=C(C(=O)C(O)=C(C(C)C)C2=O)[C@@]2(C)CCCC(C)(C)[C@H]12 showed a pIC50 (U-937) of 5.15, a pIC50 (HL-60) of 4.93 and a pIC50 (SK-MEL-1) of 5.05. It also gave a pIC50 (MOLT-3) of 5.20 and a pIC50 (MCF7) of 4.77.
With CC(C)C1=CC2=CC(=O)[C@H]3C(C)(C)CCC[C@]3(C)C2=C(O)C1=O [TAXODIONE] the pIC50 (U-937) was 5.52, the pIC50 (HL-60) was 5.32 and the pIC50 (SK-MEL-1) was 5.02. For the same compound, the pIC50 (MOLT-3) was 5.74 and the pIC50 (MCF7) was under 4.52.
Compound C/C(=C\CO)C[C@@H](O)[C@@]1(C)[C@H](C)CC=C2[C@@H]1CCCC2(C)C has a pIC50 (U-937) of under 4.52, a pIC50 (HL-60) of under 4.52 and a pIC50 (SK-MEL-1) of under 4.52. It also gave a pIC50 (MOLT-3) of under 4.52 and a pIC50 (MCF7) of under 4.52.
CC(=O)OC1=C(C(C)C)C(=O)C2=C(C1=O)[C@@]1(C)CCCC(C)(C)[C@@H]1[C@H](OC(C)=O)[C@H]2OC(C)=O gave a pIC50 (U-937) of 5.19, a pIC50 (HL-60) of 5.05 and a pIC50 (SK-MEL-1) of 5.09. It also gave a pIC50 (MOLT-3) of 5.52 and a pIC50 (MCF7) of 5.23.
Work on COc1c(O)c2c(c(O)c1C(C)C)C(=O)C[C@H]1C(C)(C)CCC[C@]21C [INUROYLEANOL] yielded a pIC50 (U-937) of 4.95, a pIC50 (HL-60) of 4.68 and a pIC50 (SK-MEL-1) of under 4.52. It also gave a pIC50 (MOLT-3) of under 4.52 and a pIC50 (MCF7) of under 4.52.
With C/C(=C\COC(=O)c1ccccc1)C[C@@H](O)[C@@]1(C)[C@H](C)CC=C2[C@@H]1CCCC2(C)C the pIC50 (U-937) was under 4.52, the pIC50 (HL-60) was under 4.52 and the pIC50 (SK-MEL-1) was under 4.52. It also gave a pIC50 (MOLT-3) of under 4.52 and a pIC50 (MCF7) of under 4.52.
With CC(=O)O[C@H]1C2=C(C(=O)C(OC(=O)c3ccc([N+](=O)[O-])cc3)=C(C(C)C)C2=O)[C@@]2(C)CCCC(C)(C)[C@@H]2[C@@H]1O the pIC50 (U-937) was 5.96, the pIC50 (HL-60) was 5.08 and the pIC50 (SK-MEL-1) was 5.24. For the same compound, the pIC50 (MOLT-3) was 5.00 and the pIC50 (MCF7) was 4.94.
With CC(=O)O[C@H](C/C(C)=C/C(=O)O)[C@@]1(C)[C@H](C)CC=C2[C@@H]1CCCC2(C)C the pIC50 (U-937) was under 4.52, the pIC50 (HL-60) was under 4.52 and the pIC50 (SK-MEL-1) was under 4.52. It also gave a pIC50 (MOLT-3) of under 4.52 and a pIC50 (MCF7) of under 4.52.
With CC(=O)O[C@H](C/C(C)=C/CO)[C@@]1(C)[C@H](C)CC=C2[C@@H]1CCCC2(C)C the pIC50 (U-937) was under 4.52, the pIC50 (HL-60) was under 4.52 and the pIC50 (SK-MEL-1) was under 4.52. The pIC50 (MOLT-3) was under 4.52 and the pIC50 (MCF7) was under 4.52.
Work on CC(C)c1c(O)c(O)c2c(c1O)C(=O)C(O)=C1C(C)(C)CCC[C@@]12C yielded a pIC50 (U-937) of 5.37, a pIC50 (HL-60) of 5.39 and a pIC50 (SK-MEL-1) of 5.00. It also gave a pIC50 (MOLT-3) of 5.06 and a pIC50 (MCF7) of 4.56.
Work on CC(=O)O[C@H]1C2=C(C(=O)C(O)=C(C(C)C)C2=O)[C@@]2(C)CCCC(C)(C)[C@@H]2[C@@H]1O yielded a pIC50 (U-937) of 4.86, a pIC50 (HL-60) of 4.60 and a pIC50 (SK-MEL-1) of 4.54. It also gave a pIC50 (MOLT-3) of 4.90 and a pIC50 (MCF7) of 5.17.
CCCC(=O)OC/C=C(\C)C[C@@H](O)[C@@]1(C)[C@H](C)CC=C2[C@@H]1CCCC2(C)C was tested, and the pIC50 (U-937) was under 4.52, the pIC50 (HL-60) was under 4.52 and the pIC50 (SK-MEL-1) was under 4.52. The pIC50 (MOLT-3) was under 4.52 and the pIC50 (MCF7) was under 4.52.
Compound COc1ccc(C(=O)OC/C=C(\C)C[C@@H](O)[C@@]2(C)[C@H](C)CC=C3[C@@H]2CCCC3(C)C)cc1 has a pIC50 (U-937) of under 4.52, a pIC50 (HL-60) of under 4.52 and a pIC50 (SK-MEL-1) of under 4.52. It also gave a pIC50 (MOLT-3) of under 4.52 and a pIC50 (MCF7) of under 4.52.
COc1c(O)c2c(c(O)c1C(C)C)C(=O)C[C@H]1C(C)=C(C)C(=O)C[C@]21C showed a pIC50 (U-937) of under 4.52, a pIC50 (HL-60) of under 4.52 and a pIC50 (SK-MEL-1) of under 4.52. It also gave a pIC50 (MOLT-3) of under 4.52 and a pIC50 (MCF7) of under 4.52.

— ChEMBL document CHEMBL2424587, “Antiproliferative activity of abietane diterpenoids against human tumor cells” (J Nat Prod, 2013)
